Data published in ChEMBL document CHEMBL1128419, “Orally active beta-lactam inhibitors of human leukocyte elastase. 3. Stereospecific synthesis and structure-activity relationships for 3,3-dialkylazetidin-2-ones” (J Med Chem, 1995).

Tests used:
[1] = target: T1, Neutrophil elastase (Homo sapiens) (UniProt P08246); test: In vitro inhibition of human leukocyte elastase (HLE), and the Kobs[I] is the second-order rate constant for the time dependent inactivation of HLE by the compound.
T1 sequence (whole entry): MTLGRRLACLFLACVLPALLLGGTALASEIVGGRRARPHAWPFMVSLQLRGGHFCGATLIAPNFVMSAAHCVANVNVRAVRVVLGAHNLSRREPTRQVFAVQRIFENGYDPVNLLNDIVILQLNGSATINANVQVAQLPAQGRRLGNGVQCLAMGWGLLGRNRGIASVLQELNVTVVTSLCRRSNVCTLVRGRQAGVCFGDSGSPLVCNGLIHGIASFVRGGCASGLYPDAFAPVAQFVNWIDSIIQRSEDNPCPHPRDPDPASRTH

[2] = target: T1, Neutrophil elastase (Homo sapiens); test: Compound at an peroral dose of 30 mpk was tested for the inhibition of HLE-induced lung hemorrhage in hamsters; type: functional
Outline: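 Hamster lung hemorrhage screen: 30 mg/kg given orally as Methocel suspension 30 min before intratracheal instillation of 50 units HLE/animal; sacrifice at 3 h, saline lung lavage, hemoglobin measured at 414 nm; % inhibition versus vehicle-treated animals, averaged over three animals per dose and time.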

[3] = target: T2, Neutrophil elastase (Homo sapiens, UniProt P08246); test: In vitro human leukocyte elastase (HLE) inhibition, and the Kobs[I] is the second-order rate constant for the time dependent inactivation of HLE by the compound.
T2 sequence (P08246 whole entry): T1 sequence (whole entry)

[4] = tested on: Cricetinae gen. sp.; test: Oral effective dose required to inhibit HLE-induced lung hemorrhage in hamster; type: functional, Cricetulus griseus
Outline: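 Oral doses of 30, 10, 3, 1 (and 0.3) mg/kg as Methocel suspension given 30 min before intratracheal instillation of 50 units HLE/animal in hamsters; lungs lavaged 3 h later, hemoglobin read at 414 nm; % inhibition versus vehicle used to fit a dose-response curve for ED50.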

[5] = tested on: Cricetinae gen. sp.; test: Compound at an peroral dose of 100 mpk was tested for the inhibition of HLE-induced lung hemorrhage in hamsters; type: functional, Cricetulus griseus; details: po

SMILES | K obs / 1 [1] [M⁻¹ s⁻¹] | inhibition [2] [%] | Ki [3] [µM] | ED50 [4] [mg/kg] | inhibition in vivo at 100 mg/kg [5] [%]
C=CC[C@]1(CC)C(=O)N(C(=O)NCc2ccccc2)[C@H]1Oc1ccc(C(=O)O)cc1 | 2800 | 56 |  |  | 
CC[C@]1(C)C(=O)N(C(=O)NCc2ccccc2)[C@@H]1Oc1ccc(C(=O)O)cc1 | 200 |  |  |  | 
CCC[C@]1(CC)C(=O)N(C(=O)N[C@H](CC)c2ccccc2)[C@H]1Oc1ccc(C(=O)O)cc1 | 35500 | 52 |  |  | 
CCC[C@@]1(C)C(=O)N(C(=O)NCc2ccccc2)[C@@H]1Oc1ccc(C(=O)O)cc1 |  |  | 51 |  | 
CC[C@@]1(C)C(=O)N(C(=O)N[C@H](C)c2ccccc2)[C@H]1Oc1ccc(C(=O)O)cc1 | 15200 | 82 |  |  | 
CC[C@@H](NC(=O)N1C(=O)[C@](C)(CC)[C@@H]1Oc1ccc(C(=O)O)cc1)c1ccccc1 | 91000 | 98 |  | 3.7 | 
CC[C@H](NC(=O)N1C(=O)[C@](C)(CC)[C@@H]1Oc1ccc(C(=O)O)cc1)c1ccccc1 | 4700 | 22 |  |  | 
CCCC[C@]1(CC)C(=O)N(C(=O)NCc2ccccc2)[C@H]1Oc1ccc(C(=O)O)cc1 | 4400 | 36 |  |  | 
CC[C@@]1(C)C(=O)N(C(=O)N[C@@H](C)c2ccccc2)[C@H]1Oc1ccc(C(=O)O)cc1 | 4800 | 13 |  |  | 
CCC[C@@]1(C)C(=O)N(C(=O)NCc2ccccc2)[C@H]1Oc1ccc(C(=O)O)cc1 | 1900 |  |  |  | 49
CCC(C)[C@]1(CC)C(=O)N(C(=O)NCc2ccccc2)[C@H]1Oc1ccc(C(=O)O)cc1 (stereo partly drawn) | 1200 | 23 |  |  | 
CC[C@@]1(COC)C(=O)N(C(=O)NCc2ccccc2)[C@H]1Oc1ccc(C(=O)O)cc1 | 1900 | 46 |  |  | 
CC[C@]1(C)C(=O)N(C(=O)NCc2ccccc2)[C@H]1Oc1ccc(C(=O)O)cc1 | 160 |  |  |  | 
CC(C)[C@@]1(C)C(=O)N(C(=O)NCc2ccccc2)[C@H]1Oc1ccc(C(=O)O)cc1 | 21 |  |  |  | 

Further lines, with some results ahead:

K obs / 1 [1] [M⁻¹ s⁻¹] | inhibition [2] [%] | Ki [3] [µM] | SMILES | ED50 [4] [mg/kg] | inhibition in vivo at 100 mg/kg [5] [%]
10 | 13 |  | CC[C@@]1(C(C)C)C(=O)N(C(=O)NCc2ccccc2)[C@H]1Oc1ccc(C(=O)O)cc1 |  | 
220 |  |  | CC[C@@]1(C)C(=O)N(C(=O)NCc2ccccc2)[C@@H]1Oc1ccc(C(=O)O)cc1 |  | 
2500 | 56 |  | CCCC1(CCC)C(=O)N(C(=O)NCc2ccccc2)C1Oc1ccc(C(=O)O)cc1 (stereo not drawn) |  | 
2000 | 70 |  | CC[C@@]1(C)C(=O)N(C(=O)NCc2ccccc2)[C@H]1Oc1ccc(C(=O)O)cc1 |  | 
84 |  |  | CC[C@@]1(Cc2ccccc2)C(=O)N(C(=O)NCc2ccccc2)[C@H]1Oc1ccc(C(=O)O)cc1 |  | 
280 |  |  | CC1(C)C(=O)N(C(=O)NCc2ccccc2)C1Oc1ccc(C(=O)O)cc1 (stereo not drawn) |  | 
5200 | 78 |  | CCCC1(CC)C(=O)N(C(=O)NCc2ccccc2)C1Oc1ccc(C(=O)O)cc1 (stereo not drawn) |  | 
400 |  |  | CC[C@@]1(C)C(=O)N(C(=O)N[C@H](C)c2ccccc2)[C@@H]1Oc1ccc(C(=O)O)cc1 |  | 
4500 | 61 |  | CCC[C@]1(CC)C(=O)N(C(=O)N[C@H](C)c2ccccc2)[C@H]1Oc1ccc(C(=O)O)cc1 |  | 
90 |  |  | CC[C@]1(Cc2ccccc2)C(=O)N(C(=O)NCc2ccccc2)[C@H]1Oc1ccc(C(=O)O)cc1 |  | 
60000 | 53 |  | CCC[C@@H](NC(=O)N1C(=O)[C@@](CC)(CCC)[C@@H]1Oc1ccc(C(=O)O)cc1)c1ccccc1 |  | 
2000 | 51 |  | C=CC[C@@]1(CC)C(=O)N(C(=O)NCc2ccccc2)[C@H]1Oc1ccc(C(=O)O)cc1 |  | 
152000 | 94 |  | CCC[C@@H](NC(=O)N1C(=O)[C@](C)(CC)[C@@H]1Oc1ccc(C(=O)O)cc1)c1ccccc1 | 1.5 | 
1500 | 59 |  | CCC1(CC)C(=O)N(C(=O)NCc2ccccc2)[C@]1(C)Oc1ccc(C(=O)O)cc1 |  | 
3300 | 52 |  | CCC[C@@]1(CC)C(=O)N(C(=O)NCc2ccccc2)[C@H]1Oc1ccc(C(=O)O)cc1 |  | 
1900 | 8 |  | C[C@]1(Oc2ccc(C(=O)O)cc2)N(C(=O)NCc2ccccc2)C(=O)C12CCCC2 |  | 
